Measurements: ChEMBL document CHEMBL3352188, “Synthesis, antimicrobial and molecular docking studies of enantiomerically pure N-alkylated β-amino alcohols from phenylpropanolamines” (2014)

Columns and labels:
Staphylococcus aureus [1] = experiment: Antimicrobial activity against […] Staphylococcus aureus MTCC 96 at 1 mg/disc after 24 hrs by disc diffusion assay; assay type: functional
Outline: (§1)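 Disc diffusion on Mueller Hinton agar. Inoculum was grown in MHB for 24 h at 37 °C, swabbed onto the plates and dried for 10 min. Discs with 1 mg compound were left 30 min at room temperature for diffusion, then incubated at 37 °C for 24 h. Inhibition zone was read in mm; run twice. Solvent was the negative control, streptomycin the positive control.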

Klebsiella aerogenes [2] = experiment: Bactericidal activity against Enterobacter aerogenes MTCC 111 after 24 hrs by two fold dilution method; assay type: functional; conditions: MTCC 111, 24 h
Outline: (§2)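 Tubes held 5 mL MHB with two-fold dilutions from 1000 to 7.81 µg/mL and were inoculated with 5 × 10^5 to 1 × 10^6 cells in 0.1 mL MHB, incubated without shaking. Turbidity was checked at 20 h, tubes vortexed and re-incubated 4 h.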

Staphylococcus aureus [3] = experiment: Antimicrobial activity against methicillin-resistant Staphylococcus aureus MTCC 96 after 24 hrs by two fold dilution method; assay type: functional; conditions: MTCC 96, 24 h
Outline: (§3)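 Broth two-fold serial dilution in 96-well plates from 1000 to 7.81 µg/mL, compound in DMSO (2%). Inoculum was grown in MHB for 24 h at 37 °C; plates were incubated 24 h at 37 °C. 5 µL of broth was spotted onto MHA; MIC was the lowest concentration with no visible growth on agar. Streptomycin was the positive control.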

Klebsiella pneumoniae [4] = experiment: Antimicrobial activity against Klebsiella pneumoniae MTCC 109 at 1 mg/disc after 24 hrs by disc diffusion assay; assay type: functional; outline: as §1
Micrococcus luteus [5] = experiment: Antimicrobial activity against Micrococcus luteus MTCC 106 after 24 hrs by two fold dilution method; assay type: functional; conditions: MTCC 106, 24 h; outline: as §3
Candida albicans [6] = experiment: Fungicidal activity against Candida albicans MTCC 227 after 48 to 72 hrs by two fold dilution method; assay type: functional
Micrococcus luteus [7] = experiment: Bactericidal activity against Micrococcus luteus MTCC 106 after 24 hrs by two fold dilution method; assay type: functional; conditions: MTCC 106, 24 h; outline: as §2
Proteus vulgaris [8] = experiment: Antimicrobial activity against Proteus vulgaris MTCC 1771 at 1 mg/disc after 24 hrs by disc diffusion assay; assay type: functional; outline: as §1
Salmonella typhimurium [9] = experiment: Bactericidal activity against Salmonella typhimurium MTCC 1251 after 24 hrs by two fold dilution method; assay type: functional, Salmonella enterica subsp. enterica serovar Typhimurium; conditions: Salmonella enterica, MTCC 1251, 24 h; outline: as §2
[10] = system: Salmonella enterica subsp. enterica serovar Paratyphi B; experiment: Antimicrobial activity against Salmonella paratyphi B at 1 mg/disc after 24 hrs by disc diffusion assay; assay type: functional; outline: as §1
Shigella flexneri [11] = experiment: Bactericidal activity against Shigella flexneri MTCC 1457 after 24 hrs by two fold dilution method; assay type: functional; conditions: MTCC 1457, 24 h; outline: as §2
Pseudomonas aeruginosa [12] = experiment: Bactericidal activity against Pseudomonas aeruginosa MTCC 741 after 24 hrs by two fold dilution method; assay type: functional; conditions: MTCC 741, 24 h; outline: as §2
Salmonella typhimurium [13] = experiment: Antimicrobial activity against Salmonella typhimurium MTCC 1251 after 24 hrs by two fold dilution method; assay type: functional, Salmonella enterica subsp. enterica serovar Typhimurium; conditions: Salmonella enterica, MTCC 1251, 24 h; outline: as §3
Candida albicans [14] = experiment: Antimicrobial activity against Candida albicans MTCC 227 at 1 mg/disc after 24 hrs by disc diffusion assay; assay type: functional
[15] = system: Salmonella enterica subsp. enterica serovar Paratyphi B; experiment: Bactericidal activity against Salmonella paratyphi B after 24 hrs by two fold dilution method; assay type: functional; outline: as §2
Staphylococcus aureus [16] = experiment: Antimicrobial activity against Staphylococcus aureus MTCC 96 at 1 mg/disc after 24 hrs by disc diffusion assay; assay type: functional; outline: as §1
Shigella flexneri [17] = experiment: Antimicrobial activity against Shigella flexneri MTCC 1457 at 1 mg/disc after 24 hrs by disc diffusion assay; assay type: functional; outline: as §1
Proteus vulgaris [18] = experiment: Bactericidal activity against Proteus vulgaris MTCC 1771 after 24 hrs by two fold dilution method; assay type: functional; conditions: MTCC 1771, 24 h; outline: as §2
Klebsiella aerogenes [19] = experiment: Antimicrobial activity against Enterobacter aerogenes MTCC 111 at 1 mg/disc after 24 hrs by disc diffusion assay; assay type: functional; outline: as §1
Candida albicans [20] = experiment: Antimicrobial activity against Candida albicans MTCC 227 after 48 to 72 hrs by two fold dilution method; assay type: functional
Outline: (§4)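 Yeast was grown in Sabouraud dextrose broth at 28 °C for 48 h and tested per CLSI reference methods. Two-fold serial dilutions from 1000 to 7.81 µg/mL, compound in DMSO (2%), in 96-well plates, incubated 48–72 h at 28 °C. MIC was the lowest concentration with no visible fungal growth. Ketoconazole was the positive control.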

Klebsiella pneumoniae [21] = experiment: Bactericidal activity against Klebsiella pneumoniae MTCC 109 after 24 hrs by two fold dilution method; assay type: functional; conditions: MTCC 109, 24 h; outline: as §2
Malassezia pachydermatis [22] = experiment: Antimicrobial activity against Malassezia pachydermatis at 1 mg/disc after 24 hrs by disc diffusion assay; assay type: functional
Malassezia pachydermatis [23] = experiment: Antimicrobial activity against Malassezia pachydermatis after 48 to 72 hrs by two fold dilution method; assay type: functional; outline: as §4
Shigella flexneri [24] = experiment: Antimicrobial activity against Shigella flexneri MTCC 1457 after 24 hrs by two fold dilution method; assay type: functional; conditions: MTCC 1457, 24 h; outline: as §3
Staphylococcus aureus [25] = experiment: Bactericidal activity against Staphylococcus aureus MTCC 96 after 24 hrs by two fold dilution method; assay type: functional; conditions: MTCC 96, 24 h; outline: as §2
Bacillus subtilis [26] = experiment: Antimicrobial activity against Bacillus subtilis MTCC 441 after 24 hrs by two fold dilution method; assay type: functional; conditions: MTCC 441, 24 h; outline: as §3
Bacillus subtilis [27] = experiment: Bactericidal activity against Bacillus subtilis MTCC 441 after 24 hrs by two fold dilution method; assay type: functional; conditions: MTCC 441, 24 h; outline: as §2
Pseudomonas aeruginosa [28] = experiment: Antimicrobial activity against Pseudomonas aeruginosa MTCC 741 at 1 mg/disc after 24 hrs by disc diffusion assay; assay type: functional; outline: as §1
Pseudomonas aeruginosa [29] = experiment: Antimicrobial activity against Pseudomonas aeruginosa MTCC 741 after 24 hrs by two fold dilution method; assay type: functional; conditions: MTCC 741, 24 h; outline: as §3
Salmonella typhimurium [30] = experiment: Antimicrobial activity against Salmonella typhimurium MTCC 1251 at 1 mg/disc after 24 hrs by disc diffusion assay; assay type: functional, Salmonella enterica subsp. enterica serovar Typhimurium; outline: as §1
Klebsiella aerogenes [31] = experiment: Antimicrobial activity against Enterobacter aerogenes MTCC 111 after 24 hrs by two fold dilution method; assay type: functional; conditions: MTCC 111, 24 h; outline: as §3
Klebsiella pneumoniae [32] = experiment: Antimicrobial activity against Klebsiella pneumoniae MTCC 109 after 24 hrs by two fold dilution method; assay type: functional; conditions: MTCC 109, 24 h; outline: as §3
[33] = system: Salmonella enterica subsp. enterica serovar Paratyphi B; experiment: Antimicrobial activity against Salmonella paratyphi B after 24 hrs by two fold dilution method; assay type: functional; outline: as §3
Proteus vulgaris [34] = experiment: Antimicrobial activity against Proteus vulgaris MTCC 1771 after 24 hrs by two fold dilution method; assay type: functional; conditions: MTCC 1771, 24 h; outline: as §3
Staphylococcus aureus [35] = experiment: Bactericidal activity against methicillin-resistant Staphylococcus aureus MTCC 96 after 24 hrs by two fold dilution method; assay type: functional; conditions: MTCC 96, 24 h; outline: as §2
Malassezia pachydermatis [36] = experiment: Fungicidal activity against Malassezia pachydermatis after 48 to 72 hrs by two fold dilution method; assay type: functional
Micrococcus luteus [37] = experiment: Antimicrobial activity against Micrococcus luteus MTCC 106 at 1 mg/disc after 24 hrs by disc diffusion assay; assay type: functional; outline: as §1
Staphylococcus aureus [38] = experiment: Antimicrobial activity against Staphylococcus aureus MTCC 96 after 24 hrs by two fold dilution method; assay type: functional; conditions: MTCC 96, 24 h; outline: as §3
Bacillus subtilis [39] = experiment: Antimicrobial activity against Bacillus subtilis MTCC 441 at 1 mg/disc after 24 hrs by disc diffusion assay; assay type: functional; outline: as §1

CC[C@H](N[C@H](C)[C@@H](O)c1ccccc1)c1ccccc1.Cl
inhibition zone (IZ) (Staphylococcus aureus [1]): 22 mm | MBC (Klebsiella aerogenes [2]): 31.2 µg/mL | MIC (Staphylococcus aureus [3]): 31.2 µg/mL | inhibition zone (IZ) (Klebsiella pneumoniae [4]): 24 mm | MIC (Micrococcus luteus [5]): 31.2 µg/mL | MFC (Candida albicans [6]): 31.2 µg/mL | MBC (Micrococcus luteus [7]): 31.2 µg/mL | inhibition zone (IZ) (Proteus vulgaris [8]): 20 mm | MBC (Salmonella typhimurium [9]): 62.5 µg/mL | inhibition zone (IZ) [10]: 20 mm | MBC (Shigella flexneri [11]): 62.5 µg/mL | MBC (Pseudomonas aeruginosa [12]): 125 µg/mL | MIC (Salmonella typhimurium [13]): 62.5 µg/mL | inhibition zone (IZ) (Candida albicans [14]): 20 mm | MBC [15]: 62.5 µg/mL | inhibition zone (IZ) (Staphylococcus aureus [16]): 24 mm | inhibition zone (IZ) (Shigella flexneri [17]): 20 mm | MBC (Proteus vulgaris [18]): 62.5 µg/mL | inhibition zone (IZ) (Klebsiella aerogenes [19]): 20 mm | MIC (Candida albicans [20]): 31.2 µg/mL | MBC (Klebsiella pneumoniae [21]): 62.5 µg/mL | inhibition zone (IZ) (Malassezia pachydermatis [22]): 22 mm | MIC (Malassezia pachydermatis [23]): 31.2 µg/mL | MIC (Shigella flexneri [24]): 31.2 µg/mL | MBC (Staphylococcus aureus [25]): 31.2 µg/mL | MIC (Bacillus subtilis [26]): 31.2 µg/mL | MBC (Bacillus subtilis [27]): 62.5 µg/mL | inhibition zone (IZ) (Pseudomonas aeruginosa [28]): 16 mm | MIC (Pseudomonas aeruginosa [29]): 62.5 µg/mL | inhibition zone (IZ) (Salmonella typhimurium [30]): 19 mm | MIC (Klebsiella aerogenes [31]): 31.2 µg/mL | MIC (Klebsiella pneumoniae [32]): 31.2 µg/mL | MIC [33]: 62.5 µg/mL | MIC (Proteus vulgaris [34]): 31.2 µg/mL | MBC (Staphylococcus aureus [35]): 31.2 µg/mL | MFC (Malassezia pachydermatis [36]): 31.2 µg/mL | inhibition zone (IZ) (Micrococcus luteus [37]): 23 mm | MIC (Staphylococcus aureus [38]): 15.6 µg/mL | inhibition zone (IZ) (Bacillus subtilis [39]): 22 mm

C[C@H](N[C@H](C)[C@@H](O)c1ccccc1)c1ccccc1.Cl
inhibition zone (IZ) (Staphylococcus aureus [1]): 14 mm | MBC (Klebsiella aerogenes [2]): 250 µg/mL | MIC (Staphylococcus aureus [3]): 125 µg/mL | inhibition zone (IZ) (Klebsiella pneumoniae [4]): 15 mm | MIC (Micrococcus luteus [5]): 125 µg/mL | MFC (Candida albicans [6]): 125 µg/mL | MBC (Micrococcus luteus [7]): 125 µg/mL | inhibition zone (IZ) (Proteus vulgaris [8]): 13 mm | MBC (Salmonella typhimurium [9]): 250 µg/mL | inhibition zone (IZ) [10]: 13 mm | MBC (Shigella flexneri [11]): 500 µg/mL | MBC (Pseudomonas aeruginosa [12]): 500 µg/mL | MIC (Salmonella typhimurium [13]): 250 µg/mL | inhibition zone (IZ) (Candida albicans [14]): 15 mm | MBC [15]: 500 µg/mL | inhibition zone (IZ) (Staphylococcus aureus [16]): 15 mm | inhibition zone (IZ) (Shigella flexneri [17]): 12 mm | MBC (Proteus vulgaris [18]): 500 µg/mL | inhibition zone (IZ) (Klebsiella aerogenes [19]): 14 mm | MIC (Candida albicans [20]): 125 µg/mL | MBC (Klebsiella pneumoniae [21]): 250 µg/mL | inhibition zone (IZ) (Malassezia pachydermatis [22]): 14 mm | MIC (Malassezia pachydermatis [23]): 125 µg/mL | MIC (Shigella flexneri [24]): 250 µg/mL | MBC (Staphylococcus aureus [25]): 250 µg/mL | MIC (Bacillus subtilis [26]): 62.5 µg/mL | MBC (Bacillus subtilis [27]): 62.5 µg/mL | inhibition zone (IZ) (Pseudomonas aeruginosa [28]): 10 mm | MIC (Pseudomonas aeruginosa [29]): 250 µg/mL | inhibition zone (IZ) (Salmonella typhimurium [30]): 12 mm | MIC (Klebsiella aerogenes [31]): 125 µg/mL | MIC (Klebsiella pneumoniae [32]): 125 µg/mL | MIC [33]: 250 µg/mL | MIC (Proteus vulgaris [34]): 250 µg/mL | MBC (Staphylococcus aureus [35]): 125 µg/mL | MFC (Malassezia pachydermatis [36]): 125 µg/mL | inhibition zone (IZ) (Micrococcus luteus [37]): 15 mm | MIC (Staphylococcus aureus [38]): 125 µg/mL | inhibition zone (IZ) (Bacillus subtilis [39]): 16 mm
